The source made the active and inactive calls. No cut-off for these calls is given here.
Columns and labels:
[1] = Reactive carbonyl species trapping activity of compound assessed as MDA adduct formation at 10 mM preincubated for 24 hrs with MDA measured after 0.25 hrs by LCMS analysis; assay type: physicochemical; settings: 10000 µM
[2] = Metal chelating activity of compound assessed as compound-Cu2+ complex formation at 0.1 mM after 10 mins in presence of CuSO4.5H2O by complexometric indicator murexide based UV-Vis spectrophotometric analysis; assay type: physicochemical; settings: 100 µM
How it was run: (§1)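 Compound (0.02-2 mM) incubated with CuSO4 (120 µM) for 10 min at rt, in 10 mM hexamine/HCl with 10 mM KCl (pH 5.0), or in buffer/MeOH 75:25 for poorly soluble compounds. Murexide added, 1 min more. The A485/A520 ratio gives free Cu2+ from a CuSO4 calibration curve (0-125 µM). % chelation is taken by difference from the no-compound control; triplicates.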

[3] = Metal chelating activity of compound assessed as compound-Cu2+ complex formation at 0.05 mM after 10 mins in presence of CuSO4.5H2O by complexometric indicator murexide based UV-Vis spectrophotometric analysis; assay type: physicochemical; settings: 50 µM; how it was run: as §1
[4] = Reactive carbonyl species trapping activity of compound assessed as MGO adduct formation at 10 mM preincubated for 24 hrs with MGO measured after 5 hrs by LCMS analysis; assay type: physicochemical; settings: 10000 µM
[5] = Metal chelating activity of compound assessed as compound-Cu2+ complex formation at 2 mM after 10 mins in presence of CuSO4.5H2O by complexometric indicator murexide based UV-Vis spectrophotometric analysis; assay type: physicochemical; settings: 2000 µM; how it was run: as §1
[6] = Reactive carbonyl species trapping activity of compound assessed as MDA adduct formation at 10 mM preincubated for 24 hrs measured after 15 mins by LCMS analysis; assay type: physicochemical; settings: 0.25 h, 10000 µM
[7] = Metal chelating activity of compound assessed as compound-Cu2+ complex formation at 1 mM after 10 mins in presence of CuSO4.5H2O by complexometric indicator murexide based UV-Vis spectrophotometric analysis; assay type: physicochemical; settings: 1000 µM; how it was run: as §1
[8] = Reactive carbonyl species trapping activity of compound assessed as MGO adduct formation at 10 mM preincubated for 24 hrs with MGO measured after 0.25 hrs by LCMS analysis; assay type: physicochemical; settings: 10000 µM
[9] = Reactive carbonyl species trapping activity of compound assessed as MGO adduct formation at 10 mM preincubated for 24 hrs with MGO measured after 0.5 hrs by LCMS analysis; assay type: physicochemical; settings: 10000 µM
[10] = Antioxidant activity assessed as inhibition of AAPH-induced peroxyl radical generation measured as trolox equivalent at 10 uM preincubated for 30 mins followed by AAPH addition measured evey 60 secs for 60 cycles by ORAC-FL assay; assay type: functional; settings: in the assay text read “90 secs” for “60 secs”
How it was run: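 Fluorescein (12 nM) preincubated with compound (1-20 µM) or Trolox standard (1-50 µM) in D-PBS, at least 30 min at 37 °C. Reaction started with AAPH (30 mM). Fluorescence (ex 485/em 520 nm) read every 90 s for 60 cycles. Net AUC is converted to Trolox equivalents via the Trolox calibration line. Values are reported at 10 µM, from at least three independent experiments in triplicate.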

[11] = Reactive carbonyl species trapping activity of compound assessed as MDA adduct formation at 10 mM preincubated for 24 hrs with MDA measured after 1 hr by LCMS analysis; assay type: physicochemical; settings: 10000 µM
[12] = Reactive carbonyl species trapping activity of compound assessed as MDA adduct formation at 10 mM preincubated for 24 hrs with MDA measured after 24 hrs by LCMS analysis; assay type: physicochemical; settings: 10000 µM
[13] = Reactive carbonyl species trapping activity of compound assessed as MDA adduct formation at 10 mM preincubated for 24 hrs with MDA measured after 5 hrs by LCMS analysis; assay type: physicochemical; settings: 10000 µM
[14] = Reactive carbonyl species trapping activity of compound assessed as MDA adduct formation at 10 mM preincubated for 24 hrs with MDA measured after 0.5 hrs by LCMS analysis; assay type: physicochemical; settings: 10000 µM
[15] = species on record: Rattus norvegicus; test: Cytotoxicity against rat […] PC12 cells assessed as reduction in cell viability at 10 to 100 uM after 24 hrs by WST8-based CCK8 assay; assay type: toxicity; settings: pc-12, 24 h
How it was run: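 PC12 Adh cells (rat pheochromocytoma-derived) grown in F-12K with 2.5% FBS, 15% horse serum and pen/strep at 37 °C, 5% CO2. Seeded at 5×10^3 cells/well; treated at 80% confluency with 10 or 100 µM for 24 h. 10% DMSO served as positive cytotoxicity control. CCK-8 added for 1 h at 37 °C, absorbance read at 450 nm. Viability given as % of untreated cells; at least three experiments in triplicate.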

[16] = Metal chelating activity of compound assessed as compound-Cu2+ complex formation at 0.08 mM after 10 mins in presence of CuSO4.5H2O by complexometric indicator murexide based UV-Vis spectrophotometric analysis; assay type: physicochemical; settings: 80 µM; how it was run: as §1
[17] = Reactive carbonyl species trapping activity of compound assessed as MGO adduct formation at 10 mM preincubated for 24 hrs with MGO measured after 24 hrs by LCMS analysis; assay type: physicochemical; settings: 10000 µM
[18] = Reactive carbonyl species trapping activity of compound assessed as MGO adduct formation at 10 mM preincubated for 24 hrs with MGO measured after 15 mins by LCMS analysis; assay type: physicochemical; settings: 0.25 h, 10000 µM
[19] = Metal chelating activity of compound assessed as compound-Cu2+ complex formation at 0.02 mM after 10 mins in presence of CuSO4.5H2O by complexometric indicator murexide based UV-Vis spectrophotometric analysis; assay type: physicochemical; settings: 20 µM; how it was run: as §1
[20] = Metal chelating activity of compound assessed as compound-Cu2+ complex formation at 0.5 mM after 10 mins in presence of CuSO4.5H2O by complexometric indicator murexide based UV-Vis spectrophotometric analysis; assay type: physicochemical; settings: 500 µM; how it was run: as §1
[21] = Metal chelating activity of compound assessed as compound-Cu2+ complex formation at 200 uM after 10 mins in presence of CuSO4.5H2O by complexometric indicator murexide based UV-Vis spectrophotometric analysis; assay type: physicochemical; how it was run: as §1
[22] = Reactive carbonyl species trapping activity of compound assessed as MGO adduct formation at 10 mM preincubated for 24 hrs with MGO measured after 1 hr by LCMS analysis; assay type: physicochemical; settings: 10000 µM
[23] = test system: PC-12; test: Neuroprotective activity against MGO-induced apoptosis in rat PC12 cells assessed as reduction DNA fragmentation at 100 uM preincubated for 1 hr followed by MGO addition after 24 hrs by ELISA; assay type: functional, cell-based
How it was run: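 PC12 cells pretreated 1 h at 37 °C with compound (10 or 100 µM) in D-PBS, then exposed to MGO (2 mM) for 24 h. Lysates analysed by anti-histone/anti-DNA-peroxidase ELISA for cytoplasmic mono- and oligonucleosomes, with ABTS read-out at 405 nm. Cells without MGO were the control; MGO alone was the apoptosis standard.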

Row | Activity [1] [%] | Activity [2] [%] | Activity [3] [%] | Activity [4] [%] | Activity [5] [%] | Activity [7] [%] | Activity [8] [%] | Activity [9] [%] | Activity [11] [%] | Activity [12] [%] | Activity [13] [%] | Activity [14] [%] | Activity [16] [%] | Activity [17] [%] | Activity [18] [%] | Activity [19] [%] | Activity [20] [%] | Activity [21] [%] | SMILES | Activity (umolequiv/umol) [10] | Activity [15] | further results
1 | 76 | 40.91 | 24.69 | 100 | 95.45 | 93.45 | 95 | 98 | 92 | 99 | 95 | 82 | 35.1 | 100 | 95 | 11.03 | 88.46 | 66.7 | Cc1c(O)c(=O)ccn1CCCNC(=O)CCC(N)CN.Cl.Cl (configuration not stated) | 1.01 | Non-Toxic | Activity [6]: 76%; Activity [22]: 100%
2 | 74 | 36.03 | 23.88 | 99 | 76.53 | 74.59 | 97 | 97 | 81 | 84 | 85 | 76 | 31.08 | 98 | 97 | 11.76 | 71.58 | 53.23 | Cl.Cl.NCC(N)CCC(=O)N1CCN(C(=O)CCn2cccc(O)c2=O)CC1 (configuration not stated) | 0.99 | Non-Toxic | Activity [22]: 98%
3 | 74 | 42.39 | 20.77 | 100 | 74.74 | 74.89 | 97 | 98 | 81 | 93 | 85 | 75 | 37.47 | 98 | 97 | 11.11 | 71.22 | 55.83 | Cl.Cl.NCC(N)CCC(=O)NCCCn1cccc(O)c1=O (configuration not stated) | 1.96 | Non-Toxic | Activity [23]: Active; Activity [22]: 97%
4 | 86 | 52.98 | 38.95 | 99 | 97.73 | 96 | 99 | 99 | 88 | 92 | 89 | 88 | 48.35 | 100 | 99 | 21.31 | 91.66 | 74.7 | Cc1c(O)c(=O)ccn1CCC(=O)NCCCCC(N)CN.Cl.Cl (configuration not stated) | 1.24 | Non-Toxic | Activity [22]: 99%
5 | 50 | 29.96 | 14 | 88 | 76.14 | 78.48 | 81 | 85 | 68 | 87 | 69 | 67 | 22.88 | 100 | 81 | 5.71 | 74.33 | 52.75 | Cl.Cl.NCC(N)CCC(=O)N1CCN(C(=O)c2cc(O)c(O)c(O)c2)CC1 (configuration not stated) | 0.89 | Non-Toxic | Activity [22]: 87%
